Source: ChEMBL document CHEMBL2390903, “Anti-tubercular agents. Part 7: a new class of diarylpyrrole-oxazolidinone conjugates as antimycobacterial agents” (Eur J Med Chem, 2013)
Values after ≈ are worked out from the molar mass of the structure shown.

Columns and labels:
Micrococcus luteus [1] = assay: Antibacterial activity against Micrococcus luteus MTCC 2470 assessed as growth inhibition after 24 hrs by agar dilution method; type: functional; conditions: MTCC 2470, 24 h
Staphylococcus [2] = assay: Antibacterial activity against 16-membered ring macrolide- lincosamide-streptogramin B-resistant Staphylococcus MTCC 2940 assessed as growth inhibition after 24 hrs by agar dilution method; type: functional; conditions: MTCC 2940, 24 h
Staphylococcus aureus [3] = assay: Antibacterial activity against Staphylococcus aureus MTCC 96 assessed as growth inhibition after 24 hrs by agar dilution method; type: functional; conditions: MTCC 96, 24 h
Escherichia coli = assay: Antibacterial activity against Escherichia coli MTCC 739 assessed as growth inhibition after 24 hrs by agar dilution method; type: functional; conditions: MTCC 739, 24 h
Bacillus subtilis [4] = assay: Antibacterial activity against Bacillus subtilis MTCC 121 assessed as growth inhibition after 24 hrs by agar dilution method; type: functional; conditions: MTCC 121, 24 h
Pseudomonas aeruginosa = assay: Antibacterial activity against Pseudomonas aeruginosa MTCC 2453 assessed as growth inhibition after 24 hrs by agar dilution method; type: functional; conditions: MTCC 2453, 24 h
[5] = Cytotoxicity against mouse J744 cells assessed as growth inhibition after 24 hrs by MTT assay; type: cell-based; conditions: J744, 24 h
Summary of the method: (§1)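 Mouse J-774 macrophages exposed to test material (40) in RPMI with 10% FCS for 24 h at 37 °C under CO2. MTT then added with a further 3 h incubation. Formazan absorbance read at […]. Percent cytotoxicity calculated relative to untreated cells.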

[6] = Cytotoxicity against mouse J744 cells assessed as growth inhibition at 40 ug/mL after 24 hrs by MTT assay relative to control; type: cell-based; conditions: read-out: GI; summary of the method: as §1
Bacillus subtilis [7] = assay: Antibacterial activity against Bacillus subtilis MTCC 121 assessed as growth inhibition at 20 ug/mL after 24 hrs; type: functional; conditions: MTCC 121, 24 h, read-out: IZ
Staphylococcus [8] = assay: Antibacterial activity against 16-membered ring macrolide- lincosamide-streptogramin B-resistant Staphylococcus MTCC 2940 assessed as growth inhibition at 20 ug/mL after 24 hrs; type: functional; conditions: MTCC 2940, 24 h, read-out: IZ
[9] = Selectivity index, ratio of IC50 for mouse J744 cells to MIC for Mycobacterium tuberculosis H37Rv; type: functional
[10] = tested on: Mycobacterium tuberculosis; assay: Antitubercular activity against Mycobacterium tuberculosis XDR-1 assessed as growth inhibition after 2 to 3 weeks by broth microdilution method; type: functional
Summary of the method: (§2)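 Primary screen of all compounds against H37Rv at a single concentration in triplicate by microplate dilution. Actives then went to MIC determination by broth microdilution against H37Rv, rifampicin-resistant and XDR-1 isolates. Plates incubated 2–3 weeks at 37 °C in a CO2 incubator. MIC read visually as absence of growth turbidity. Rifampicin and linezolid served as reference drugs.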

Micrococcus luteus [11] = assay: Antibacterial activity against Micrococcus luteus MTCC 2470 assessed as growth inhibition at 20 ug/mL after 24 hrs; type: functional; conditions: MTCC 2470, 24 h, read-out: IZ
[12] = tested on: Mycobacterium tuberculosis; assay: Antitubercular activity against Mycobacterium tuberculosis H37Rv assessed as growth inhibition after 2 to 3 weeks by broth microdilution method; type: functional; summary of the method: as §2
Staphylococcus aureus [13] = assay: Antibacterial activity against Staphylococcus aureus MTCC 96 assessed as growth inhibition at 20 ug/mL after 24 hrs; type: functional; conditions: MTCC 96, 24 h, read-out: IZ
Bacillus subtilis [14] = assay: Antibacterial activity against Bacillus subtilis MTCC 121 assessed as growth inhibition at 20 mg/mL after 24 hrs; type: functional; conditions: MTCC 121, 24 h, read-out: IZ
Staphylococcus [15] = assay: Antibacterial activity against 16-membered ring macrolide- lincosamide-streptogramin B-resistant Staphylococcus MTCC 2940 assessed as growth inhibition at 20 mg/mL after 24 hrs; type: functional; conditions: MTCC 2940, 24 h, read-out: IZ

Structure (SMILES) | MIC (Micrococcus luteus [1]) [µg/mL] | MIC (Staphylococcus [2]) [µg/mL] | MIC (Staphylococcus aureus [3]) [µg/mL] | MIC (Escherichia coli) [µg/mL] | MIC (Bacillus subtilis [4]) [µg/mL] | MIC (Pseudomonas aeruginosa) [µg/mL] | IC50 [5] [µM] | inhibition at 24 h, 40 ug/mL [6] [%] | zone of inhibition at 20 µg/mL (Bacillus subtilis [7]) [mm] | zone of inhibition at 20 µg/mL (Staphylococcus [8]) [mm] | Selectivity Index [9] | MIC [10] [µg/mL] | zone of inhibition at 20 µg/mL (Micrococcus luteus [11]) [mm] | MIC [12] [µg/mL] | zone of inhibition at 20 µg/mL (Staphylococcus aureus [13]) [mm] | zone of inhibition at 20000 µg/mL (Bacillus subtilis [14]) [mm] | zone of inhibition at 20000 µg/mL (Staphylococcus [15]) [mm]
CC(=O)NC[C@H]1CN(c2ccc(N3CCN(Cc4cc(-c5ccccc5C)n(-c5ccc(F)cc5)c4C)CC3)c(F)c2)C(=O)O1 | 1.5 (≈ 2.44 µM) | 5 (≈ 8.15 µM) | 1.5 (≈ 2.44 µM) | > 40 | 3 (≈ 4.89 µM) | > 40 |  |  |  |  |  |  |  |  |  |  | 
CC(=O)NC[C@H]1CN(c2ccc(N3CCN(Cc4cc(-c5ccc(C(C)C)cc5)n(-c5ccc(F)cc5F)c4C)CC3)c(F)c2)C(=O)O1 | 3 (≈ 4.55 µM) | 6 (≈ 9.09 µM) | 2 (≈ 3.03 µM) | > 40 | 1.5 (≈ 2.27 µM) | > 40 | > 40 | 40.2 | 12 | 15 | >10 | 16 (≈ 24.3 µM) | 18 | 4 (≈ 6.06 µM) | 16 |  | 
Cc1cccc(-c2cn(C[C@H]3CN(c4ccc(N5CCN(Cc6cc(-c7ccccc7C)n(-c7ccc(F)cc7)c6C)CC5)c(F)c4)C(=O)O3)nn2)c1 | > 40 | > 40 | > 40 | > 40 | 9 (≈ 12.6 µM) | > 40 |  |  |  |  |  | > 16 |  | > 16 |  |  | 
CO[C@H]1/C=C/O[C@@]2(C)Oc3c(C)c(O)c4c(O)c(c(/C=N/N5CCN(C)CC5)c(O)c4c3C2=O)NC(=O)/C(C)=C\C=C\[C@H](C)[C@H](O)[C@@H](C)[C@@H](O)[C@@H](C)[C@H](OC(C)=O)[C@@H]1C [RIFAMPIN] |  |  |  |  |  |  |  |  |  |  |  | 2 (≈ 2.43 µM) |  | 0.2 (≈ 0.243 µM) |  |  | 
Cc1c(CN2CCN(c3ccc(N4C[C@H](Cn5cc(-c6ccccc6)nn5)OC4=O)cc3F)CC2)cc(-c2ccc(F)cc2F)n1-c1cc(F)ccc1Br |  |  |  |  |  |  |  |  |  |  |  | > 16 |  | > 16 |  |  | 
Cc1c(CN2CCN(c3ccc(N4C[C@H](Cn5cc(-c6ccccc6)nn5)OC4=O)cc3F)CC2)cc(-c2ccc(Cl)c(F)c2)n1-c1ccc(OC(F)(F)F)cc1 | 8 (≈ 9.95 µM) | > 40 | > 40 | > 40 | > 40 | > 40 |  |  |  |  |  | > 16 |  | > 16 |  |  | 
Cc1c(CN2CCN(c3ccc(N4C[C@H](Cn5cc(-c6cncn6C)nn5)OC4=O)cc3F)CC2)cc(-c2ccc(F)cc2F)n1-c1ccc(F)cc1 | > 30 | > 30 | 16 (≈ 22 µM) | > 40 | > 30 | > 40 |  |  |  |  |  | 16 (≈ 22 µM) |  | > 6.25 |  |  | 
Cc1c(CN2CCN(c3ccc(N4C[C@H](Cn5cc(-c6ccccn6)nn5)OC4=O)cc3F)CC2)cc(-c2ccc(F)cc2F)n1-c1ccc(F)cc1 | 3 (≈ 4.15 µM) | 6 (≈ 8.3 µM) | 0.5 (≈ 0.692 µM) | > 40 | 1 (≈ 1.38 µM) | > 40 | > 40 | 31.9 | 24 | 40 | >10 | 16 (≈ 22.1 µM) | 36 | 4 (≈ 5.53 µM) | 39 |  | 
Cc1c(CN2CCN(c3ccc(N4C[C@H](Cn5cc(-c6ccccn6)nn5)OC4=O)cc3F)CC2)cc(-c2ccc(F)cc2F)n1-c1cc(F)ccc1Br |  |  |  |  |  |  | > 40 | 43.9 |  |  | >10 |  |  |  |  |  | 
Cc1ccccc1-c1cc(CN2CCN(c3ccc(N4C[C@H](Cn5cc(-c6cncn6C)nn5)OC4=O)cc3F)CC2)c(C)n1-c1ccc(F)cc1 | > 30 | > 30 | 10 (≈ 14.2 µM) | > 40 | > 30 | > 40 | > 40 | 49.3 |  |  | >10 | 8 (≈ 11.4 µM) |  | 2 (≈ 2.84 µM) |  |  | 
Cc1ccccc1-c1cc(CN2CCN(c3ccc(N4C[C@H](Cn5cc(-c6cncn6C)nn5)OC4=O)cc3F)CC2)c(C)n1-c1ccc(F)c(F)c1 | 10 (≈ 13.9 µM) | > 30 | 10 (≈ 13.9 µM) | > 40 | > 30 | > 40 |  |  |  |  |  | > 16 |  | > 6.25 |  |  | 
Cc1ccccc1-c1cc(CN2CCN(c3ccc(N4C[C@H](Cn5cc(-c6ccccn6)nn5)OC4=O)cc3F)CC2)c(C)n1-c1ccc(F)c(F)c1 | > 30 | 5 (≈ 6.96 µM) | > 30 | > 40 | 12 (≈ 16.7 µM) | > 40 | > 40 | 40 |  |  | >10 | 16 (≈ 22.3 µM) |  | 4 (≈ 5.56 µM) |  |  | 
Cc1ccc(-c2cc(CN3CCN(c4ccc(N5C[C@H](Cn6cc(-c7ccccc7)nn6)OC5=O)cc4F)CC3)c(C)n2-c2ccc(Cl)c(Cl)c2)cc1 | 0.5 (≈ 0.666 µM) | 9 (≈ 12 µM) | 8 (≈ 10.7 µM) | > 40 | 2.5 (≈ 3.33 µM) | > 40 |  |  | 14 | 19 |  | > 16 | 17 | > 16 | 21 |  | 
Cc1c(CN2CCN(c3ccc(N4C[C@H](Cn5cc(-c6cncn6C)nn5)OC4=O)cc3F)CC2)cc(-c2ccc(C(C)C)cc2)n1-c1ccc(F)cc1F | > 30 | > 30 | 8 (≈ 10.7 µM) | > 40 | > 30 | > 40 | > 40 | 44.7 |  |  | >10 | 4 (≈ 5.33 µM) |  | 4 (≈ 5.33 µM) |  |  | 
Cc1c(CN2CCN(c3ccc(N4C[C@H](Cn5cc(-c6ccccc6)nn5)OC4=O)cc3F)CC2)cc(-c2cccc(Cl)c2)n1-c1ccccc1F | 8 (≈ 11.1 µM) | 10 (≈ 13.9 µM) | > 40 | > 40 | > 40 | > 40 |  |  |  |  |  | > 16 |  | > 16 |  |  | 
CC(=O)NC[C@H]1CN(c2ccc(N3CCN(Cc4cc(-c5ccc(F)cc5F)n(-c5cc(F)ccc5Br)c4C)CC3)c(F)c2)C(=O)O1 | 5 (≈ 7 µM) | 5 (≈ 7 µM) | 3 (≈ 4.2 µM) | > 40 | 2.5 (≈ 3.5 µM) | > 40 |  |  | 14 | 18 |  | > 16 | 19 | 8 (≈ 11.2 µM) | 20 |  | 
CC(=O)NC[C@H]1CN(c2ccc(N3CCN(Cc4cc(-c5cccc(Cl)c5)n(-c5ccccc5F)c4C)CC3)c(F)c2)C(=O)O1 | 1.5 (≈ 2.37 µM) | 2 (≈ 3.15 µM) | 0.5 (≈ 0.788 µM) | > 40 | 1.5 (≈ 2.37 µM) | > 40 |  |  | 18 | 23 |  | > 16 | 27 | 8 (≈ 12.6 µM) | 18 |  | 
Cc1c(CN2CCN(c3ccc(N4C[C@H](Cn5cc(-c6ccccn6)nn5)OC4=O)cc3F)CC2)cc(-c2ccc(Cl)c(F)c2)n1-c1ccc(OC(F)(F)F)cc1 | 8 (≈ 9.94 µM) | 9 (≈ 11.2 µM) | > 30 | > 40 | 16 (≈ 19.9 µM) | > 40 | > 40 | 37.7 |  |  | >10 | > 16 |  | 4 (≈ 4.97 µM) |  |  | 
Cc1ccc(-c2cc(CN3CCN(c4ccc(N5C[C@H](Cn6cc(-c7ccccn7)nn6)OC5=O)cc4F)CC3)c(C)n2-c2ccc(Cl)c(Cl)c2)cc1 | 2.5 (≈ 3.33 µM) | > 40 | 8 (≈ 10.6 µM) | > 40 | 1 (≈ 1.33 µM) | > 40 |  |  |  |  |  | 16 (≈ 21.3 µM) |  | 4 (≈ 5.32 µM) |  |  | 
CC(=O)NC[C@H]1CN(c2ccc(N3CCOCC3)c(F)c2)C(=O)O1 [LINEZOLID] | 1 (≈ 2.96 µM) | 0.5 (≈ 1.48 µM) | 1.5 (≈ 4.45 µM) |  | 0.5 (≈ 1.48 µM) |  |  |  |  |  |  | 4 (≈ 11.9 µM) |  | 1 (≈ 2.96 µM) |  | 20 | 18
